The record followed here is ChEMBL document CHEMBL1158161, “Study of chemical stability of antivirally active 5-azacytosine acyclic nucleoside phosphonates using NMR spectroscopy” (Bioorg Med Chem, 2008).

Broadly, the half-life is the time in which the quantity being followed falls by half. One may read the CC50 as the concentration that lowers cell viability or growth by half. Broadly, the EC50 is the midpoint of the concentration-response curve. A low value points to higher potency in that assay.

A short description of data set [1]: Stability in PBS assessed as half life. In kind it is physicochemical. Summed up:
(§1)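 Hydrolytic decomposition was followed by ¹H NMR on 30 mg samples in D₂O, with spectra recorded periodically. Media were 1 M glycine (pH 5.75), PBS (pH 7.4, phosphate with NaCl), or 50 mM phosphate at pH 4.0 or 10.0. Buffers were made in H₂O, lyophilized and redissolved in D₂O. Low-field signals were integrated to give a rate constant k and a half-life.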

Data set [2] in a line: Cytotoxicity against HEL cells. In kind it is cell-based. To be noted: human.
The nature of data set [3]: Stability in 1 M glycine solution assessed as half life. In kind it is physicochemical. The essentials: as §1
The test system of data set [4] is Human alphaherpesvirus 1. In words: Antiviral activity against HSV1. In kind it is functional, organism-based.
Data set [5] concerns Human betaherpesvirus 5. Briefly: Antiviral activity against HCMV. In kind it is functional, organism-based.
Data set [6] concerns Human betaherpesvirus 6. Briefly: Antiviral activity against HHV6. In kind it is functional, organism-based.
For data set [7], the system named is Human alphaherpesvirus 3. In words: Antiviral activity against VZV. In kind it is functional, organism-based.
Data set [8] has as its system Vaccinia virus. Briefly: Antiviral activity against vaccinia virus. As to conditions: Orthopoxvirus vaccinia. In kind it is functional, organism-based.
Data set [9] in a line: Stability in phosphate buffer at pH 4.0 assessed as half life. In kind it is physicochemical. Summed up:
as §1

Data set [10] can be described thus: Stability in 1 M glycine solution at pH 5.8 assessed as half life. In kind it is physicochemical. Summed up:
as §1

Data set [11] can be described thus: Stability in PBS at pH 7.4 assessed as half life. In kind it is physicochemical. Summed up: as §1
Data set [12] is described as follows: Stability in phosphate buffer at pH 10.0 assessed as half life. In kind it is physicochemical. Summed up:
as §1

In brackets after ≈: the same amount, converted by molar mass. Bounds are passed on as bounds.

On to `NC(N)=NC(=O)NCCOCP(=O)(O)O`, for which, in data set [1], the half-life is 39.3 days. In addition, in data set [2], the CC50 is greater than 100 µg/mL and the MCC was greater than 100 µg/mL. In data set [3], the half-life is 26.2 days.

As for `NC(N)=NC(=O)NC[C@H]1COP(=O)(O)CO1`, the half-life in data set [1] was 29.7 days. In data set [2], the CC50 was greater than 100 µg/mL and the MCC was greater than 100 µg/mL. Also, in data set [3], the half-life is 14.7 days.

Regarding `NC(N)=NC(=O)NC[C@H](O)CO`, in data set [1], the half-life is 19.6 days. Further, in [2], the CC50 is greater than 100 µg/mL and the MCC was greater than 100 µg/mL. The half-life in [3] was 16.1 days.

Regarding `CCCCCCCCCCCCCCCCCCOP1(=O)CO[C@@H](Cn2cnc(N)nc2=O)CO1` (stereo not given in full), the concentration giving a half-maximal response (EC50) in data set [4] was 0.003 µg/mL (≈ 0.00583 µM); in [5] it was no more than 0.00014 µg/mL; in [6], 0.008 µg/mL (≈ 0.0155 µM); in [7] it was no more than 0.00014 µg/mL; in data set [8], 0.037 µg/mL (≈ 0.0719 µM).

For `Nc1ncn(C[C@H](O)CO)c(=O)n1`, the half-life in data set [9] is 17.8 days; in data set [10] it was 15.8 days; in data set [11], 19.6 days; in [12], 10.3 days.

For the compound `NC(N)=NC(=O)NC[C@@H](COC=O)OCP(=O)(O)O`, in data set [1], the half-life was 4.98 days. In [2], the CC50 is greater than 100 µg/mL and the MCC is greater than 100 µg/mL. Further, the half-life in data set [3] was 4.75 days.
